Measurements as given in the RNAGym collection of RNA variant scans (doi:10.1126/science.aae0568).
Fewer inactive variants are shown than the library holds.

B1: tRNA (parent)
chain: GUUCCGUUGGCGUAAUGGUAACGCGUCUCCCUCCUAAGGAGAAGACUGCGGGUUCGAGUCCCGUACGGAACG

Variants of: B1
Test: yeast fitness relative to wild type (ratio to wild type); higher = fitter; tRNA-Arg(CCU), competitive growth, 37 C, YPD
How it was run: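 Variants of the tRNA-Arg(CCU) gene were chemically synthesised with a 3% per-site mutation rate across 69 sites and placed at the native genomic locus in Saccharomyces cerevisiae. Six parallel replicates of the pooled strains were competed in YPD at 37°C for 24 hours, and gene amplicons from the start and end populations were read by 100-nucleotide paired-end sequencing. Darwinian fitness relative to wild type was derived from changes in genotype frequencies. Genotypes required ≥ 100 starting reads, and estimates < 0.5 were set to 0.5.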

Variant	yeast fitness
G18C C34U	≤ 0.5
G10A U19C G41C	0.532
U8C A15G U16A C46U U54C	0.601
A21G U59C A65U G67C A70C	≤ 0.5
G6A G9C C24U C30G C31A A43G A65C	≤ 0.5
U2A C4G G41A C55A	≤ 0.5
G41C A65C	0.794
U13A C31A G44A A65G A70U	≤ 0.5
C24G A40G A42G	0.54
C29U U64G	0.748
C5A G18C A45C G68A A70G	≤ 0.5
A14G A20G A42U	0.696
U3G C4U C30U C33G C55U G68U	≤ 0.5
C24G C29G C33A G48A C55G G68C	≤ 0.5
C11U C34A	0.758
C30G A43U G48C C55A C66U	≤ 0.5
U3C U32A C46G C62A	≤ 0.5
G41A A65G G67A	0.635
U7A A20G C46G G67C A69C	≤ 0.5
A21U C24G C49A U54G	0.56
U13C C30A C31A	0.532
A42U A43U C62A A65U A69G	0.567
G12C A15U C24A	0.528
C4A C27G C46U	0.636

Variant	yeast fitness
G12A C34G A37G G38A G50A	≤ 0.5
G10C C11A C34A G51A C61G A69U	≤ 0.5
A42U G63A A65G	0.572
G10C A40U U47C G68A	≤ 0.5
C5A U7C C34U C66U	≤ 0.5
C24A C27A U28A G67U	≤ 0.5
C11U U13C A20C C22G	≤ 0.5
U8C G9A C22G U32G G51C U64A C66U A69C	≤ 0.5
G6A A14U	0.663
C5U C66A	0.729
A15U C31U C33U G67A	0.642
U3G C49G G56A	≤ 0.5
C4G C11A U32G A36G	≤ 0.5
U13C U59A	0.768
C5A C24G A69C	≤ 0.5
A15C G25A A65C	0.711
U16A C22U U26C U54G C66A	0.58
U2C A14G A36C U47A C61A	≤ 0.5
A15U A20U C27G C49G	0.64
A15G U64A	0.706
G10C A14C C24A C31G	≤ 0.5
U3C C49A	0.599
C4A A43C G51A G56C	0.516
A20U U35C	0.949

Variant	yeast fitness
U2G A14G C27G G52C	≤ 0.5
C11U G17A A40C	≤ 0.5
U16C G48C C62U A65G	≤ 0.5
U54C G56A	0.788
A21G A45C U59C A69G	0.539
A45C G50C	0.604
C30U G58C G63C	0.57
A36U G48C C66U	≤ 0.5
C5U C22G C31G U54G	≤ 0.5
U7A G23C C33G C46U U64C	0.579
G44C A65U	0.873
C11U C29G	0.687
A21C A43G G48C	≤ 0.5
A36C G41A	0.587
U35A G44C	0.71
U3C U13C U19A C22U G68C	≤ 0.5
C61U G68A	0.711
U19A U64A	0.807
C4G U7C C22U C27A U59G	≤ 0.5
A42U U47C C62U	0.628
G12A C24A A36U A65U	≤ 0.5
G9A G56A A70C	1.03
A21C U35C	0.856
G39C C55A	0.643

Variant	yeast fitness
G17C C24U C46G C62G	0.572
C30A C60A C62A	≤ 0.5
A20G G23C C31U A57U C66U	≤ 0.5
C31U A40U U59C	0.648
U13A C27G G52A U53C G63C	≤ 0.5
G6A A36C A37G G52A	≤ 0.5
C5U C24A U32C	0.565
C31G A57C C62G	0.703
A15G C30A C62G	0.634
U3A C4G G68A	≤ 0.5
C27U U32C C55A	≤ 0.5
C5A A36G G44A U47C A70U	≤ 0.5
G9C C24G C27U U47G U53A	≤ 0.5
U3C U8A A15C	≤ 0.5
C4U C5G C29G C31G A37C U54A	≤ 0.5
C4G U7G A20G A65U	≤ 0.5
G51A G56C	0.597
C29A C49A	0.506
C34G C49U C66U	0.557
C22U C46U G50C C55U A57U C62G A70U	≤ 0.5
C46U C55G	0.65
C11G A20G A43U U47A A65U G67C	≤ 0.5
G17A C31G	0.85
A14G U35A G56A C66U	≤ 0.5

Variant	yeast fitness
A21G C30G A36G C46G A57U	0.551
A40U C46G G68C	≤ 0.5
A14C A21U C46A A69C	0.59
C27U A40G U64C	0.602
U2C C27U U28G C33G A36G	0.544
G17C G38C A43C A69U	≤ 0.5
U3A A20G C29U G48C	≤ 0.5
C46G A57G	0.987
C11U G17C C62U A69U	0.567
C5G C30A A36G	0.568
G6C C24U G38C A40G	≤ 0.5
U19A U54A	0.706
C4A G18A	0.78
C4U A15U C30A A40G C66U A70G	≤ 0.5
C29A A37C	0.597
C62A A70C	0.955
G12C U32G C33G G68C	≤ 0.5
C22G C55U	0.739
U7C A40G A42G G48A G56C	≤ 0.5
C30G U47C G51A C66U	≤ 0.5
C5U C34A G38C A70C	0.608
A15C U47G G52C	≤ 0.5
C34G U47A G67A	≤ 0.5
C4U C24A U26A	≤ 0.5

Variant	yeast fitness
C5G G9C U35G C66U	≤ 0.5
C22U A36G G51C A65C	0.6
C11U U19G G52A	0.609
G38C C46A C62G C66U	≤ 0.5
A37G C62U	0.864
A14C G67A	0.695
U16C A36C	0.675
G9C U19C C31A	≤ 0.5
C11A C31G	0.592
C5U C22U G52A U53C U59G C61G C62U	≤ 0.5
A15U U19G	0.631
U28G C29U G50C	≤ 0.5
C30U A45G C61A A65U	≤ 0.5
C22U C30A A40U A43U	≤ 0.5
C4U G67U	0.782
C4U A14G A36C C46G C61G	0.544
G25C U28A G51A	0.604
U3A C27U A37G G41C U64C A70C	≤ 0.5
C4A U19A A40U G48C	≤ 0.5
C33G C49G C55U	≤ 0.5
G6A C22A C29U	≤ 0.5
A14C A36G A43U G68A	0.522
C29U C31A G38C C60A	≤ 0.5
C4A C11U A21U G23A	≤ 0.5

Variant	yeast fitness
U2A C24U C31G G44A	≤ 0.5
G10C U16G A43C G51C	≤ 0.5
C22G C33G A36U	≤ 0.5
G6A G52C	0.635
A36U G58A	0.624
U16G U28C	0.862
C11G C24U U28C C55G	≤ 0.5
C5G U26C C34G U54C	≤ 0.5
U13G G18C C30U C33G A65C A70G	≤ 0.5
G18A C24G G56A C66U	≤ 0.5
U8A G39C A57G A65G	≤ 0.5
C5U C24A U26C A40G G56A	≤ 0.5
U3A C4U G48U	≤ 0.5
C24G C30G C34G A70G	≤ 0.5
G10A A15G C27U A42C G50C	≤ 0.5
C4G C31G G38U	≤ 0.5
C5A C29U A45C	0.546
U35C G41A A45U	0.664
C29U C33U C66U G67A	0.598
A15C C27U C30U U32G U35A A37C A57U	≤ 0.5
U13A C55A C60G C62G	≤ 0.5
C5G A36U A42G A57C	≤ 0.5
C4U G6A C46G	0.623
